Results published in ChEMBL document CHEMBL1800004, “Discovery of 4-anilinofuro[2,3-b]quinoline derivatives as selective and orally active compounds against non-small-cell lung cancers” (J Med Chem, 2011).

Assays:
Format in all cases: functional
NCI-H460 [1] = experiment: Anticancer activity against human NCI-H460 cells assessed as cell growth at 20 ug/mL after 48 hrs by SRB assay relative to control; details: NCI-H460, 48 h, read-out: Activity
Outline: (§1)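 Cells were inoculated and preincubated in microtiter plates. Compounds were dissolved in DMSO, diluted in culture medium, and tested at 20.0 and 4.0 μg/mL for 48 h. The end-point used sulforhodamine B protein staining, and growth was expressed as percent of untreated control cells.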

MCF7 [2] = experiment: Anticancer activity against human MCF7 cells assessed as cell growth at 4 ug/mL after 48 hrs by SRB assay relative to control; details: MCF7, 48 h, read-out: Activity; outline: as §1
SF-268 [3] = experiment: Anticancer activity against human SF268 cells assessed as cell growth at 20 ug/mL after 48 hrs by SRB assay relative to control; details: SF-268, 48 h, read-out: Activity; outline: as §1
SF-268 [4] = experiment: Anticancer activity against human SF268 cells assessed as cell growth at 4 ug/mL after 48 hrs by SRB assay relative to control; details: SF-268, 48 h, read-out: Activity; outline: as §1
NCI-H460 [5] = experiment: Anticancer activity against human NCI-H460 cells assessed as cell growth at 4 ug/mL after 48 hrs by SRB assay relative to control; details: NCI-H460, 48 h, read-out: Activity; outline: as §1
MCF7 [6] = experiment: Anticancer activity against human MCF7 cells assessed as cell growth at 20 ug/mL after 48 hrs by SRB assay relative to control; details: MCF7, 48 h, read-out: Activity; outline: as §1

SMILES	growth at 20 µg/mL (NCI-H460 [1]) [%]	growth at 4 µg/mL (MCF7 [2]) [%]	growth at 20 µg/mL (SF-268 [3]) [%]	growth at 4 µg/mL (SF-268 [4]) [%]	growth at 4 µg/mL (NCI-H460 [5]) [%]	growth at 20 µg/mL (MCF7 [6]) [%]
C/C(=N\OCCCCN1CCOCC1)c1ccc(Nc2c3ccccc3nc3occc23)cc1	-1	76	2	125	118	-2
COc1ccc2c(Nc3ccc(/C(C)=N/OCCCCN4CCOCC4)cc3)c3c(Cl)coc3nc2c1	20	96	99	110	87	5
COc1ccc2c(Nc3ccc(C(=O)NCCN(C)C)cc3)c3c(Cl)coc3nc2c1	60	97	68	119	112	44
CNC(=O)c1ccc(Nc2c3ccc(OC)cc3nc3occ(Cl)c23)cc1	27	72	35	52	58	47
COc1ccc2c(Nc3ccc(/C(C)=N/OCCCN)cc3)c3ccoc3nc2c1	16	100	56	103	105	18
COc1ccc2c(Nc3ccc(C(=O)NCCO)cc3)c3c(Cl)coc3nc2c1	82	96	100	103	98	74
COc1ccc2c(Nc3ccc(C(N)=O)cc3)c3c(Cl)coc3nc2c1	77	90	–	–	96	66
NC(=O)c1ccc(Nc2c3ccccc3nc3occ(Cl)c23)cc1	97	93	97	97	97	92
C/C(=N\OCCN(C)C)c1ccc(Nc2c3ccccc3nc3occ(Cl)c23)cc1	-1	70	2	71	68	-3
C/C(=N\OCCN(C)C)c1ccc(Nc2c3ccccc3nc3occc23)cc1	0	59	-5	81	94	0
C/C(=N\OCCCN(C)C)c1ccc(Nc2c3ccccc3nc3occ(Cl)c23)cc1	1	61	1	66	52	1
COc1ccc2c(Nc3ccc(/C(C)=N/OCCN4CCCCC4)cc3)c3c(Cl)coc3nc2c1	3	56	48	112	67	-1
C/C(=N\OCCCN(C)C)c1ccc(Nc2c3ccccc3nc3occc23)cc1	7	84	0	62	52	22
COc1ccc2c(Nc3ccc(/C(C)=N/OCCCN(C)C)cc3)c3ccoc3nc2c1	5	59	3	90	82	2
COc1ccc2c(Nc3ccc(/C(C)=N/OCCN4CCOCC4)cc3)c3c(Cl)coc3nc2c1	68	85	108	104	97	37
C/C(=N\OCCN1CCCCC1)c1ccc(Nc2c3ccccc3nc3occ(Cl)c23)cc1	3	121	31	120	101	26
C/C(=N\OCCN1CCOCC1)c1ccc(Nc2c3ccccc3nc3occc23)cc1	23	120	32	121	108	56
COc1ccc2c(Nc3ccc(/C(C)=N/OCCN4CCCC4)cc3)c3ccoc3nc2c1	5	63	6	104	69	3

SMILES	growth at 20 µg/mL (NCI-H460 [1]) [%]	growth at 4 µg/mL (MCF7 [2]) [%]	growth at 20 µg/mL (SF-268 [3]) [%]	growth at 4 µg/mL (SF-268 [4]) [%]	growth at 4 µg/mL (NCI-H460 [5]) [%]	growth at 20 µg/mL (MCF7 [6]) [%]
COc1ccc2c(Nc3ccc(C(=O)NCCCN(C)C)cc3)c3c(Cl)coc3nc2c1	36	91	71	94	92	72
COc1ccc2c(Nc3ccc(/C(C)=N/OCCCN(C)C)cc3)c3c(Cl)coc3nc2c1	4	66	1	103	66	1
C/C(=N\OCCN1CCCCC1)c1ccc(Nc2c3ccccc3nc3occc23)cc1	-1	114	-3	96	99	3
COc1ccc2c(Nc3ccc(/C(C)=N/OCCN(C)C)cc3)c3ccoc3nc2c1	-1	67	1	91	75	-1
COc1ccc2c(Nc3ccc(/C(C)=N/OCCN4CCOCC4)cc3)c3ccoc3nc2c1	44	76	92	110	96	25
COc1ccc2c(Nc3ccc(/C(C)=N/OCCCCN4CCOCC4)cc3)c3ccoc3nc2c1	21	83	44	110	89	75
C/C(=N\OCCCCN1CCOCC1)c1ccc(Nc2c3ccccc3nc3occ(Cl)c23)cc1	3	75	3	115	91	-3
COc1ccc2c(Nc3ccc(/C(C)=N/OCCCN)cc3)c3c(Cl)coc3nc2c1	8	101	48	109	91	3
C/C(=N\OCCN1CCCC1)c1ccc(Nc2c3ccccc3nc3occc23)cc1	1	64	-3	66	54	6
COc1ccc2c(Nc3ccc(/C(C)=N/OCCN4CCCCC4)cc3)c3ccoc3nc2c1	9	77	44	106	84	2
C/C(=N\OCCN1CCOCC1)c1ccc(Nc2c3ccccc3nc3occ(Cl)c23)cc1	16	112	32	121	107	54
O=C(O)c1ccc(Nc2c3ccccc3nc3occ(Cl)c23)cc1	81	62	73	80	89	61
NS(=O)(=O)c1ccc(Nc2c3ccccc3nc3occ(Cl)c23)cc1	79	91	96	98	86	90
COc1ccc2c(Nc3ccc(S(N)(=O)=O)cc3)c3c(Cl)coc3nc2c1	17	90	–	–	97	33
COc1ccc2c(Nc3ccc(/C(C)=N/OCCN4CCCC4)cc3)c3c(Cl)coc3nc2c1	5	55	5	102	53	1
C/C(=N\OCCN1CCCC1)c1ccc(Nc2c3ccccc3nc3occ(Cl)c23)cc1	-1	86	-3	86	69	-2
COc1ccc2c(Nc3ccc(/C(C)=N/OCCN(C)C)cc3)c3c(Cl)coc3nc2c1	-1	51	-1	102	74	-2
